pEC50: −log10 of the molar value.
Legend:
[1] = biological target: T1, Metabotropic glutamate receptor 4 (Homo sapiens, UniProt Q14833); assay: Positive allosteric modulation of human mGlu4 receptor assessed as increase in glutamate-induced calcium mobilization; format: functional
In short: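 Calcium mobilization assay in cells expressing human mGlu4; potentiation of the glutamate response measured; EC50 values are the average of n = 3.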

[2] = biological target: T1, Metabotropic glutamate receptor 4; assay: Positive allosteric modulation of human mGlu4 receptor assessed as increase in glutamate-induced calcium mobilization at 30 uM relative to PHCCC; format: functional
In short: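 Calcium mobilization assay at human mGlu4; response amplitude with 30 µM test compound normalized to the standard PHCCC and expressed as %GluMax.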

[3] = AUC in rat at 1 mg/kg, iv; format: ADME, organism-based; details: in vivo
In short: (§1)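 Rat IV dosing at 1 mg/kg; plasma PK parameters (clearance, half-life, MRT, Vss, AUC) derived from plasma concentration-time profile.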

[4] = Mean residence time in rat at 1 mg/kg, iv; format: ADME, organism-based; details: in vivo; in short: as §1
[5] = Systemic plasma concentration in rat at 10 mg/kg, po incubated for 1 hr; format: ADME, organism-based
In short: (§2)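 Rats dosed orally at 10 mg/kg, either with vehicle or co-dosed with 1-aminobenzotriazole (ABT), a pan-irreversible cytochrome P450 inhibitor. At 1 h post-dose, systemic plasma, hepatic portal vein plasma and brain were sampled. Drug concentrations were measured in each matrix, and brain:plasma ratios were derived from these levels.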

[6] = Plasma concentration in rat hepatic portal vein at 10 mg/kg, po coadministered with panirreversible P450 inhibitor ABT incubated for 1 hr; format: ADME, organism-based
In short: (§3)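 Rats dosed orally at 10 mg/kg, with vehicle or co-dosed with the pan-irreversible P450 inhibitor 1-aminobenzotriazole (ABT); samples taken at 1 h from systemic plasma, hepatic portal vein plasma and brain. Brain:plasma and systemic:HPV ratios are calculated from these concentrations.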

[7] = Plasma concentration in rat hepatic portal vein at 10 mg/kg, po incubated for 1 hr; format: ADME, organism-based; in short: as §3
[8] = Plasma clearance in rat at 1 mg/kg, iv; format: ADME, organism-based; in short: as §1
[9] = Volume of distribution at steady state in rat at 1 mg/kg, iv; format: ADME, organism-based; details: in vivo, read-out: Vdss; in short: as §1
[10] = Systemic plasma concentration in rat at 10 mg/kg, po coadministered with panirreversible P450 inhibitor ABT incubated for 1 hr; format: ADME, organism-based; in short: as §2
[11] = Drug level in rat brain at 10 mg/kg, po incubated for 1 hr; format: ADME, organism-based; details: read-out: Drug uptake; in short: as §3
[12] = Half life in rat at 1 mg/kg, iv; format: ADME, organism-based; details: in vivo; in short: as §1
[13] = Ratio of drug level in rat brain to plasma at 10 mg/kg, po incubated for 1 hr; format: ADME, organism-based; details: read-out: BPR; in short: as §3
[14] = Ratio of drug level in rat brain to plasma at 10 mg/kg, po coadministered with panirreversible P450 inhibitor ABT incubated for 1 hr; format: ADME, organism-based; details: read-out: BPR; in short: as §2
[15] = Ratio of systemic plasma concentration to hepatic portal vein plasma concentration in rat at 10 mg/kg, po coadministered with panirreversible P450 inhibitor ABT; format: ADME, organism-based; details: in vivo; in short: as §3
[16] = Ratio of systemic plasma concentration to hepatic portal vein plasma concentration in rat at 10 mg/kg, po; format: ADME, organism-based; details: in vivo; in short: as §3
[17] = test system: Plasma; assay: Fraction unbound in rat plasma by equilibrium dialysis method; format: ADME, cell-free
In short: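 Protein binding in rat plasma measured by equilibrium dialysis; fraction unbound (Fu) reported.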

[18] = Drug level in rat brain at 10 mg/kg, po coadministered with panirreversible P450 inhibitor ABT incubated for 1 hr; format: ADME, organism-based; details: read-out: Drug uptake; in short: as §3

T1 sequence (Q14833 whole entry): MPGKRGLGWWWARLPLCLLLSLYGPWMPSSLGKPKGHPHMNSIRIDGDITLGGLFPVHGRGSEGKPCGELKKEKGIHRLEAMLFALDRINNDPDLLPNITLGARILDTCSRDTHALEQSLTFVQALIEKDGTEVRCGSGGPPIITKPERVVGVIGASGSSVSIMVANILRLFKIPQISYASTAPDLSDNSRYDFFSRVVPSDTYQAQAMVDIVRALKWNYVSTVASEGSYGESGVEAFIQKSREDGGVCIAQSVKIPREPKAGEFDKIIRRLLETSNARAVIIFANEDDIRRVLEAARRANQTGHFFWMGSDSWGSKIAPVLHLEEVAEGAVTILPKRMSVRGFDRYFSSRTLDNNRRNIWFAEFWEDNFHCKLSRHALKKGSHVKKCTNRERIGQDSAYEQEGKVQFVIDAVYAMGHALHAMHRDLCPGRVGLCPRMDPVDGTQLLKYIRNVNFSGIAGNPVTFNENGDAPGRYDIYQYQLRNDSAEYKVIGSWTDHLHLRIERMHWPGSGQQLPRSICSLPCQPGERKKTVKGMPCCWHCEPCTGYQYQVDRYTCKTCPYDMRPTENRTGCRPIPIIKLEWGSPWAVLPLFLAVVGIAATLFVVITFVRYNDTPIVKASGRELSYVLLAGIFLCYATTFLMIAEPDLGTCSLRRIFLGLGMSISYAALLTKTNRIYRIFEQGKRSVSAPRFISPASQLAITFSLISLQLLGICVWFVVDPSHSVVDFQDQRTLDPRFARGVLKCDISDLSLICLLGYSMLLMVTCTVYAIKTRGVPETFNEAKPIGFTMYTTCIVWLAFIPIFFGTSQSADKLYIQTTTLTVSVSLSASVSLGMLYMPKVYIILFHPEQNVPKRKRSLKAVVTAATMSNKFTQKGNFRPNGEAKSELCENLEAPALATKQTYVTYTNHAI

Compound | pEC50 [1] | %max [2] | other results
O=C(Nc1ccn(S(=O)(=O)c2ccc(Cl)cn2)c1)c1ccccn1 | 6.46 | 83% | –
Cc1cc(S(=O)(=O)n2ccc(NC(=O)c3ccccn3)c2)ccc1Cl | 6.79 | 72.2% | AUC [3]: 192 ng·h/mL; MRT [4]: 1.41 h; concentration at 1 h [5]: 7.4 ng/mL; concentration at 1 h [6]: 764 ng/mL; concentration at 1 h [7]: 731 ng/mL; clearance [8]: 86.8 mL/min/kg; Vd [9]: 7.4 L/kg; concentration at 1 h [10]: 198 ng/mL; concentration at 1 h [11]: 8.1 ng/g; half-life [12]: 2.78 h; Kp at 1 h [13]: 1; Kp at 1 h [14]: 1; Ratio [15]: 0.26; Ratio [16]: < 0.01; Fu [17]: 0.004; concentration at 1 h [18]: 176 ng/g
O=C(Nc1ccn(S(=O)(=O)Cc2ccccc2Cl)c1)c1ccccn1 | 6.76 | 119% | –
O=C(Nc1ccn(S(=O)(=O)Cc2ccccc2F)c1)c1ccccn1 | 6.60 | 117% | –
CC(c1ccccc1)S(=O)(=O)n1ccc(NC(=O)c2ccccn2)c1 (stereo not drawn) | 5.53 | 59.6% | –
CCc1nc(NC(=O)c2ccccn2)sc1S(=O)(=O)Cc1ccc(Cl)cc1F | 6.66 | 120% | –
Cc1nc(NC(=O)c2ccccn2)sc1S(=O)(=O)Cc1ccc(F)cc1F | 6.26 | 93.5% | –
O=C(Nc1cnn(S(=O)(=O)c2ccc(C(F)(F)F)cc2)c1)c1ccccn1 | 6.62 | 35.3% | –
Cc1nc(NC(=O)c2ccccn2)sc1S(=O)(=O)Cc1c(F)cccc1F | 6.53 | 99.3% | –
O=C(Nc1ccn(S(=O)(=O)Cc2ccc(F)cc2Cl)c1)c1ccccn1 | 7.08 | 122% | –
O=C(Nc1ccn(S(=O)(=O)c2ccc(Cl)cc2)c1)c1ccccn1 | 5.91 | 103% | Fu [17]: 0.004
O=C(Nc1ccn(S(=O)(=O)c2ccc(Cl)nc2)c1)c1ccccn1 | 6.36 | 72.9% | –
O=C(Nc1ccn(S(=O)(=O)C(F)c2ccccc2F)c1)c1ccccn1 (stereo not drawn) | 5.99 | 71% | –
Cc1nc(NC(=O)c2ccccn2)sc1S(=O)(=O)Cc1ccccc1Cl | 6.35 | 94.8% | –
O=C(Nc1ncc(S(=O)(=O)Cc2ccc(Cl)cc2F)s1)c1ccccn1 | 7.08 | 35.1% | –
O=C(Nc1ccn(S(=O)(=O)Cc2ccc(C(F)(F)F)cc2)c1)c1ccccn1 | 6.73 | 88.7% | –
O=C(Nc1ccn(S(=O)(=O)Cc2ccc(Cl)cc2)c1)c1ccccn1 | 6.40 | 140% | –

Second part, led by results:

pEC50 [1] | %max [2] | Compound | other results
6.13 | 35.6% | O=C(Nc1ccn(S(=O)(=O)c2ccc(C(F)(F)F)cc2)c1)c1ccccn1 | –
6.82 | 109% | CCc1nc(NC(=O)c2ccccn2)sc1S(=O)(=O)Cc1c(F)cccc1F | –
7.21 | 80.3% | Cc1ccc(S(=O)(=O)n2ccc(NC(=O)c3ccccn3)c2)cc1C | AUC [3]: 448 ng·h/mL; MRT [4]: 2.48 h; clearance [8]: 37.2 mL/min/kg; Vd [9]: 5.5 L/kg; half-life [12]: 4.2 h; Fu [17]: 0.012
5.38 | 112% | Cc1cccc(CS(=O)(=O)n2ccc(NC(=O)c3ccccn3)c2)c1 | –
6.13 | 78.8% | O=C(Nc1ccn(S(=O)(=O)c2ccc(F)cc2)c1)c1ccccn1 | –
6.83 | 92.9% | Cc1ccc(S(=O)(=O)n2cc(NC(=O)c3ccccn3)cn2)cc1C | Fu [17]: 0.005
6.57 | 98.9% | Cc1cc(S(=O)(=O)n2ccc(NC(=O)c3ccccn3)c2)ccc1F | –
6.24 | 98.6% | O=C(Nc1ccn(S(=O)(=O)Cc2cccc(F)c2)c1)c1ccccn1 | –
6.72 | 109% | O=C(Nc1ccn(S(=O)(=O)Cc2ccc(F)cc2F)c1)c1ccccn1 | –
6.72 | 30.6% | O=C(Nc1ncc(S(=O)(=O)Cc2ccccc2Cl)s1)c1ccccn1 | –
< 4.52 | 33.5% | O=C(Nc1ccn(S(=O)(=O)C(F)(F)c2ccccc2F)c1)c1ccccn1 | –
6.98 | 84.8% | Cc1cccc(S(=O)(=O)n2ccc(NC(=O)c3ccccn3)c2)c1 | Fu [17]: 0.001
5.38 | 112% | Cc1nc(NC(=O)c2ccccn2)sc1S(=O)(=O)Cc1ccc(Cl)cc1F | –
6.91 | 88.8% | Cc1ccc(S(=O)(=O)n2ccc(NC(=O)c3ccccn3)c2)cc1 | Fu [17]: 0.009
